According to ChEMBL document CHEMBL5678814, “Novel Mps1 Kinase Inhibitors with Potent Antitumor Activity” (Mol Cancer Ther, 2016):

What was measured:
[1] = Volume of distribution at steady state in male Wistar rat plasma at 0.5 mg/kg, iv measured after 24 hrs by LC/-MS/MS analysis; type: ADME, organism-based; details: read-out: Vdss
[2] = tested on: HT1197; assay: Antiproliferative activity against human HT1197 cells assessed as cell growth inhibition incubated for 96 hrs by MTS assay; type: functional, cell-based; details: HT1197, 96 h
[3] = Antiproliferative activity against human OUMS-23 cells assessed as cell growth inhibition incubated for 96 hrs by crystal violet staining; details: OUMS-23, 96 h
[4] = tested on: NCI-H2052; assay: Antiproliferative activity against human NCI-H2052 cells assessed as cell growth inhibition incubated for 96 hrs by crystal violet staining; details: NCI-H2052, 96 h
[5] = tested on: COLO 320DM; assay: Antiproliferative activity against human COLO 320DM cells assessed as cell growth inhibition incubated for 96 hrs by crystal violet staining
[6] = tested on: NCI-H23; assay: Antiproliferative activity against human NCI-H23 cells assessed as cell growth inhibition incubated for 96 hrs by crystal violet staining; details: NCI-H23, 96 h
[7] = tested on: MDA-MB-231; assay: Antiproliferative activity against human MDA-MB-231 cells assessed as cell growth inhibition incubated for 96 hrs by MTS assay; type: functional, cell-based; details: MDA-MB-231, 96 h
[8] = tested on: A549; assay: Antiproliferative activity against human A549 cells assessed as cell growth inhibition incubated for 96 hrs by crystal violet staining; details: A549, 96 h
[9] = tested on: VCaP; assay: Antiproliferative activity against human VCaP cells assessed as cell growth inhibition incubated for 96 hrs by MTS assay; type: functional, cell-based
[10] = tested on: NCI-H1770; assay: Antiproliferative activity against human NCI-H1770 cells assessed as cell growth inhibition incubated for 96 hrs by crystal violet staining; details: NCI-H1770, 96 h
[11] = tested on: A2780; assay: Antiproliferative activity against human A2780 cells assessed as cell growth inhibition incubated for 96 hrs by crystal violet staining; details: A2780, 96 h
[12] = tested on: OV-90; assay: Antiproliferative activity against human OV-90 cells assessed as cell growth inhibition incubated for 96 hrs by crystal violet staining; details: OV-90, 96 h
[13] = tested on: SK-MEL-28; assay: Antiproliferative activity against human SK-MEL-28 cells assessed as cell growth inhibition incubated for 96 hrs by crystal violet staining; details: SK-MEL-28, 96 h
[14] = molecular target: Mitogen-activated protein kinase 10 (Homo sapiens, UniProt P53779); assay: Binding affinity to JNK3 (unknown origin) assessed as dissociation constant
Chain of Mitogen-activated protein kinase 10 (P53779 whole entry): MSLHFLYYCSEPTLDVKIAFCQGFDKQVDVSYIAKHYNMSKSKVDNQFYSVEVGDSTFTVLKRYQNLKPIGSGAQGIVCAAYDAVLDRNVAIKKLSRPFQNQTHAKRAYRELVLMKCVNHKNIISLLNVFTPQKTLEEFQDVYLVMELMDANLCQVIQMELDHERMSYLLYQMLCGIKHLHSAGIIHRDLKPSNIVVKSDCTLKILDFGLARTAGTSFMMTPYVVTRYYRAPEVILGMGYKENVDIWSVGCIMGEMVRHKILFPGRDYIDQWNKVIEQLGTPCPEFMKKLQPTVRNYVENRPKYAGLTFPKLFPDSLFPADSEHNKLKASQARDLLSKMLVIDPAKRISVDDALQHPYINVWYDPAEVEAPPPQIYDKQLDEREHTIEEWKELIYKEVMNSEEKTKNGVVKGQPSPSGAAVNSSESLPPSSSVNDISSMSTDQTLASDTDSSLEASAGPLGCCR

[15] = tested on: NCI-H292; assay: Antiproliferative activity against human NCI-H292 cells assessed as cell growth inhibition incubated for 96 hrs by crystal violet staining; details: NCI-H292, 96 h
[16] = tested on: NCI-H526; assay: Antiproliferative activity against human NCI-H526 cells assessed as cell growth inhibition incubated for 96 hrs by MTS assay; type: functional, cell-based; details: NCI-H526, 96 h
[17] = tested on: RKO; assay: Antiproliferative activity against human TP53 mutant RKO cells assessed as cell growth inhibition incubated for 96 hrs by crystal violet staining
[18] = molecular target: Misshapen-like kinase 1 (Homo sapiens, UniProt Q8N4C8); assay: Binding affinity to MINK (unknown origin) assessed as dissociation constant
Chain of Misshapen-like kinase 1 (Q8N4C8 whole entry): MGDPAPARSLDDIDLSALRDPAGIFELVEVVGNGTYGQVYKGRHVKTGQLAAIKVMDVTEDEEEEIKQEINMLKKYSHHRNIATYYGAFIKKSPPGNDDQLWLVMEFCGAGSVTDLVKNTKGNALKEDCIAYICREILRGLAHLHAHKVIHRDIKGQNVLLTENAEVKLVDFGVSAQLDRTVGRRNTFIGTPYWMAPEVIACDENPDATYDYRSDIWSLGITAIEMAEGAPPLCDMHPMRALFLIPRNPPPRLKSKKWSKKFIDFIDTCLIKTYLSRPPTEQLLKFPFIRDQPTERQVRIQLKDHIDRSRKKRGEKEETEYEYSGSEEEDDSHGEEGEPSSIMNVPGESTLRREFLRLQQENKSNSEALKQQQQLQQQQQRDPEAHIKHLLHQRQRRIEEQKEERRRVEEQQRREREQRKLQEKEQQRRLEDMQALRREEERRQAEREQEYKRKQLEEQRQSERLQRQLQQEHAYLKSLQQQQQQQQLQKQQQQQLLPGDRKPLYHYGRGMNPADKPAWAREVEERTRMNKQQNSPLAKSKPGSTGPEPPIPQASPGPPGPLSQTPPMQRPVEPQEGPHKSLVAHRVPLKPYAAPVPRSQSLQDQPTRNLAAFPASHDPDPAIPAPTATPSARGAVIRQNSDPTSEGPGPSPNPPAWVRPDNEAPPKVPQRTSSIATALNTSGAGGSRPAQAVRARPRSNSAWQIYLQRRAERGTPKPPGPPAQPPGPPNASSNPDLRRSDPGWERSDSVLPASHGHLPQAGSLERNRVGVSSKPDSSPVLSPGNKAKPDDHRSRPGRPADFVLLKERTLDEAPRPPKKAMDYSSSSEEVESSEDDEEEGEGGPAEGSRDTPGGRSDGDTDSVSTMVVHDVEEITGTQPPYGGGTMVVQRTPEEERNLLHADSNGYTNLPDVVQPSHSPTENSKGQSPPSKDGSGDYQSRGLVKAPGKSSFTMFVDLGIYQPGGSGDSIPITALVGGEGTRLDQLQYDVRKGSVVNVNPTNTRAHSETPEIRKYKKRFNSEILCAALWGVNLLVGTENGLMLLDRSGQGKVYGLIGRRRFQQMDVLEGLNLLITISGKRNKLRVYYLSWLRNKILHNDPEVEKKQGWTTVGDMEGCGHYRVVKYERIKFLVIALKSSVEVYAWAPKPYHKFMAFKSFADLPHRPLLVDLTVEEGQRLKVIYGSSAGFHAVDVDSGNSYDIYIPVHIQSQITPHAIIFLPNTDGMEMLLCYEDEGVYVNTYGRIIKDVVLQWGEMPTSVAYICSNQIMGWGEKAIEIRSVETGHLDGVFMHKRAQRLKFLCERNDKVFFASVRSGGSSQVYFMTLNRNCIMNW

[19] = molecular target: Serine/threonine-protein kinase BRSK2 (Homo sapiens, UniProt Q8IWQ3); assay: Binding affinity to BRSK2 (unknown origin) assessed as dissociation constant
Chain of Serine/threonine-protein kinase BRSK2 (Q8IWQ3 whole entry): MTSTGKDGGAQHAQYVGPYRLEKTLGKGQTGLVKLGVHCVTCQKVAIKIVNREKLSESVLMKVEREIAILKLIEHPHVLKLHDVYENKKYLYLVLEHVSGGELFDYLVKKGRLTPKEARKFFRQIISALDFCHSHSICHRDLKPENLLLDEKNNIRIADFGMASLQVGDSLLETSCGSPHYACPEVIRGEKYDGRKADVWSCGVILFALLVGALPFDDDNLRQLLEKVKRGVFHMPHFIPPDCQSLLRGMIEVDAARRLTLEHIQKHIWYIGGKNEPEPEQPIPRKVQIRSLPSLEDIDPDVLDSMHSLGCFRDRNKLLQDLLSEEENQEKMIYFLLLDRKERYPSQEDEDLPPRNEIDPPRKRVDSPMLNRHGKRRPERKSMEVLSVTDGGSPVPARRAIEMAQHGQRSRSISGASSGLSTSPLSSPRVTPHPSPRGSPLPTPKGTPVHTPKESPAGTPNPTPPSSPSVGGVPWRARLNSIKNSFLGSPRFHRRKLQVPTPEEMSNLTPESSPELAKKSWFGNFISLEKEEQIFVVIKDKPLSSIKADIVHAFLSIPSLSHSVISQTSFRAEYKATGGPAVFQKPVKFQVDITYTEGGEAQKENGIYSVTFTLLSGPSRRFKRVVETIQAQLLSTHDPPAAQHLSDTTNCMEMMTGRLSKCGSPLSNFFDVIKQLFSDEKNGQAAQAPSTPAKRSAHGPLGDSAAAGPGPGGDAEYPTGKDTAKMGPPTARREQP

[20] = Half life in male Wistar rat plasma at 0.5 mg/kg, iv measured after 24 hrs by LC/-MS/MS analysis; type: ADME, organism-based
[21] = tested on: NCI-H2030; assay: Antiproliferative activity against human NCI-H2030 cells assessed as cell growth inhibition incubated for 96 hrs by crystal violet staining; details: NCI-H2030, 96 h
[22] = molecular target: Phosphatidylinositol 5-phosphate 4-kinase type-2 gamma (Homo sapiens, UniProt Q8TBX8); assay: Binding affinity to PIP5K2C (unknown origin) assessed as dissociation constant
Chain of Phosphatidylinositol 5-phosphate 4-kinase type-2 gamma (Q8TBX8 whole entry): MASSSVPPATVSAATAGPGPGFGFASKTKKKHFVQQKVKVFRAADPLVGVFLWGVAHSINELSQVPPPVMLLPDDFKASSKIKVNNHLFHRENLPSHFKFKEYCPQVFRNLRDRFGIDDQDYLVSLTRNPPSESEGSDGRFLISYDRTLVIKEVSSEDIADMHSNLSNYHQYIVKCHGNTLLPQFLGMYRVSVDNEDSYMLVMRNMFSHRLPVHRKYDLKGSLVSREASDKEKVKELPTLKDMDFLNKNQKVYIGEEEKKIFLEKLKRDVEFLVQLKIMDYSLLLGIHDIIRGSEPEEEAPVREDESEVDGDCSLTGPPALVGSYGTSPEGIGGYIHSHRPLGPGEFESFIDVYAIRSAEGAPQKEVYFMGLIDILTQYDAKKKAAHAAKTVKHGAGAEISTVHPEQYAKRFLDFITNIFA

[23] = tested on: NCI-H28; assay: Antiproliferative activity against human NCI-H28 cells assessed as cell growth inhibition incubated for 96 hrs by crystal violet staining; details: NCI-H28, 96 h
[24] = tested on: NCI-H2009; assay: Antiproliferative activity against human NCI-H2009 cells assessed as cell growth inhibition incubated for 96 hrs by crystal violet staining; details: NCI-H2009, 96 h
[25] = tested on: HT-1080; assay: Antiproliferative activity against human HT-1080 cells assessed as cell growth inhibition incubated for 96 hrs by MTS assay; type: functional, cell-based; details: HT-1080, 96 h
[26] = Toxicity in human A2780cis cells xenografted female athymic NMRI mouse model assessed as change in body weight at 2.5 mg/kg, po administered twice daily intermittent for 2 days on/5 days off; type: organism-based; details: in vivo, 168 h, time 7 day
In short: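 A2780cis cells (2×10^6 in 100% Matrigel) implanted s.c. in athymic mice. Treatment started at ~30 mm2. Oral dosing twice daily, 2 days on/5 days off, with PEG 400/ethanol/Solutol vehicle controls. Dose based on individual body weight. Body weight monitored two to three times weekly as toxicity measure; >20% loss deemed toxic.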

[27] = Antitumor activity against human A2780cis cells xenografted female athymic NMRI mouse model assessed as T/C ratio at 2.5 mg/kg, po administered twice daily intermittent for 2 days on/5 days off; type: functional; details: time 7 day
[28] = tested on: SK-MES-1; assay: Antiproliferative activity against human SK-MES-1 cells assessed as cell growth inhibition incubated for 96 hrs by MTS assay; type: functional, cell-based; details: SK-MES-1, 96 h
[29] = tested on: SAOS-2; assay: Antiproliferative activity against human SAOS-2 cells assessed as cell growth inhibition incubated for 96 hrs by MTS assay; type: functional, cell-based; details: SAOS-2, 96 h
[30] = Cmax in male Wistar rat plasma at 0.5 mg/kg, po measured after 24 hrs by LC/-MS/MS analysis; type: ADME, organism-based
In short: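 Male Wistar rats given 0.5 mg/kg orally. Plasma collected from 8 min to 24 h, precipitated with ice-cold acetonitrile (1:5), and analysed by LC/MS-MS. Cmax and Tmax read directly from concentration–time profiles.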

[31] = molecular target: Mitogen-activated protein kinase 8 (Homo sapiens, UniProt P45983); assay: Binding affinity to JNK1 (unknown origin) assessed as dissociation constant
Chain of Mitogen-activated protein kinase 8 (P45983 whole entry): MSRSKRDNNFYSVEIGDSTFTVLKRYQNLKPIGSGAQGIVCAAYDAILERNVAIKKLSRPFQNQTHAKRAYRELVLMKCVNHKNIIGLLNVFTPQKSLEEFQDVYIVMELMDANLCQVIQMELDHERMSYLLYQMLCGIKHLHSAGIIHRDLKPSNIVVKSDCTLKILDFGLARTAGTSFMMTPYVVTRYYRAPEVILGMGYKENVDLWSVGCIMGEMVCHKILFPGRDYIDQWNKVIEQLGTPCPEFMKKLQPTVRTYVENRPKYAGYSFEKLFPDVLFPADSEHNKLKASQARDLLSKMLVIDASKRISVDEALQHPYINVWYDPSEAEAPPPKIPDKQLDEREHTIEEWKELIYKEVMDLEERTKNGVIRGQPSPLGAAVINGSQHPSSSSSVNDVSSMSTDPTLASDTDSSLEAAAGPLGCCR

[32] = molecular target: Mitogen-activated protein kinase kinase kinase kinase 1 (Homo sapiens, UniProt Q92918); assay: Binding affinity to HPK1 (unknown origin) assessed as dissociation constant
Chain of Mitogen-activated protein kinase kinase kinase kinase 1 (Q92918 whole entry): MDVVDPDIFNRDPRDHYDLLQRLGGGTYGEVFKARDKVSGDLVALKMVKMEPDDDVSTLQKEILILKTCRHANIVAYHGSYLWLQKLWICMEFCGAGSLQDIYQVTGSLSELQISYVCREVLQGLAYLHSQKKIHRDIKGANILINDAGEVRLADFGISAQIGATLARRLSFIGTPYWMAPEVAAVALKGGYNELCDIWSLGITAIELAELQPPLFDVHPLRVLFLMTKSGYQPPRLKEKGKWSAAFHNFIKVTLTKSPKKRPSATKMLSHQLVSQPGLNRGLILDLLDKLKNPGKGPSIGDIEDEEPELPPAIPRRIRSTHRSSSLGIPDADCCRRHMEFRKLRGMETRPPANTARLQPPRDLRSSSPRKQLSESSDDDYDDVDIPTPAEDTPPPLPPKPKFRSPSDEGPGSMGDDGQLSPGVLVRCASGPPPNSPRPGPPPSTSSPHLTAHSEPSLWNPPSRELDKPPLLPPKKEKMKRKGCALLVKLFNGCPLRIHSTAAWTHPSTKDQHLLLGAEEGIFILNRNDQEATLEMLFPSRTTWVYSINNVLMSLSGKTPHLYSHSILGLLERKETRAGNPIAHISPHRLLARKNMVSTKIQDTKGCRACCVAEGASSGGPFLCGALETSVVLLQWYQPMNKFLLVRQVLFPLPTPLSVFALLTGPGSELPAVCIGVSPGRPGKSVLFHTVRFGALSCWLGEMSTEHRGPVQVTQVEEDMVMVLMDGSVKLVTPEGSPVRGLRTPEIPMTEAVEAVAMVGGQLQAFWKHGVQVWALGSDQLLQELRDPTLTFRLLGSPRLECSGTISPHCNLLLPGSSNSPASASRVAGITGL

[33] = Antiproliferative activity against human A2780cis cells assessed as cell growth inhibition incubated for 96 hrs by crystal violet staining
[34] = molecular target: Mast/stem cell growth factor receptor Kit (Homo sapiens, UniProt P10721); assay: Binding affinity to KIT (unknown origin) assessed as dissociation constant

COc1cc(S(C)(=O)=O)ccc1Nc1nc2ccc(-c3ccc(NC(=O)[C@H](C)c4ccc(F)cc4)cc3)cn2n1 [BAY-1161909]
Vd [1]: 2.4 L/kg | IC50 [2]: > 3000 nM | IC50 [3]: > 3000 nM | IC50 [4]: 96 nM | IC50 [5]: 110 nM | IC50 [6]: 91 nM | IC50 [7]: 110 nM | IC50 [8]: 130 nM | IC50 [9]: > 3000 nM | IC50 [10]: 100 nM | IC50 [11]: 69 nM | IC50 [12]: 150 nM | IC50 [13]: 670 nM | Kd [14]: 96 nM | IC50 [15]: 190 nM | IC50 [16]: 100 nM | IC50 [17]: 48 nM | Kd [18]: 40000 nM | Kd [19]: 40000 nM | half-life [20]: 14 h | IC50 [21]: 700 nM | Kd [22]: 280 nM | IC50 [23]: 110 nM | IC50 [24]: 560 nM | IC50 [25]: 450 nM | Activity [26]: Non-Toxic | T/C [27]: 0.43 | IC50 [28]: 210 nM | IC50 [29]: 520 nM | Cmax [30]: 110 ng/mL | Kd [31]: 240 nM | Kd [32]: 40000 nM | IC50 [33]: 60 nM | Kd [34]: 370 nM
